From PubChem BioAssay
The list is not random: actives were taken first. Their share in the collection is about 2.2%.
Env fusion inh: HIV envelope-mediated fusion inhibition; inhibition, % at 12.3 µM; 360,000 compounds, 1.1% hits; AID 651610; HeLa-JRFL Env/CEM21 cell fusion, luciferase;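 active means mean replicate inhibition score of at least 50 and every replicate individually at or above 50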;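 further: 0% = plate neutral controls and 100% = maraviroc near 300 nM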
GalR3 antagonist: antagonists of human GalR3 | O60755 | HEK293 GalR3-CNG cAMP membrane potential fluorescence; galR3 body fused to GalR1 C-terminus | inhibition, % at 3 µM | 360,000 compounds, 0.44% hits | AID 651719;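 active means inhibition above the screen-wide average plus 3 SD, cut at about 13% in these data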;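 further: forskolin and galanin both at EC90 stimulate the cells; cAMP rise reported by CNG channel membrane potential dye signal; 0% = forskolin plus galanin with DMSO and 100% = forskolin alone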
Target sequence (O60755 1-299 limits assumed): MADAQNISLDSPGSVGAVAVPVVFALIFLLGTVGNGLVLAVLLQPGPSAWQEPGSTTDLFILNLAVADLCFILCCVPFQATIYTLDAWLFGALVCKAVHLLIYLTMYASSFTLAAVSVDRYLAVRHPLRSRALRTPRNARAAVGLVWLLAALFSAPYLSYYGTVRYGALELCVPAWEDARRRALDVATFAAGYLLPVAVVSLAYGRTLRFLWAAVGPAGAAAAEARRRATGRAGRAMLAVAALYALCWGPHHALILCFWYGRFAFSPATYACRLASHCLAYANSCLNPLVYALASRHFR
NR2E3 ag-1: activates human photoreceptor nuclear receptor NR2E3. 320,000 compounds, 0.12% hits. Q9Y5X4. AID 2300. GST-NR2E3/biotin-RetCOR TR-FRET, 1536-well. inhibition of corepressor binding, % at 4.78 µM;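 active means percent inhibition above the cutoff of mean plus 3 SD of all tested compounds, set per screening campaign, cut at about 20% in these data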;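 further: 0% = DMSO wells and 100% = biotin wells as full block of FRET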
Target sequence (Q9Y5X4 whole entry, looked up): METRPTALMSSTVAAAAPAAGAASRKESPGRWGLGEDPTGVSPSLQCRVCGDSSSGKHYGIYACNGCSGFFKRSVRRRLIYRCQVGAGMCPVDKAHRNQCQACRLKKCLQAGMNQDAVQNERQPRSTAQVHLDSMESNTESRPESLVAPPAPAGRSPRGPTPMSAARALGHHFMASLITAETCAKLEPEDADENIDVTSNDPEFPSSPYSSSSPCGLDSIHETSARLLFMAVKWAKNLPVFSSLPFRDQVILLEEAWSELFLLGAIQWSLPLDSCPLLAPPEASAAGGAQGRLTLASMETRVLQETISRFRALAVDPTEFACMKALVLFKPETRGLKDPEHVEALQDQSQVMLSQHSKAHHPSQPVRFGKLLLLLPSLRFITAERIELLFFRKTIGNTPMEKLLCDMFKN
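Material: NR2E3–RetCOR corepressor complex / Incubation: Compound–protein incubation for 5 h at 4 °C / Dosing: compound at 4.8 µM, single dose / Detection: time-resolved FRET / Benchmarks: high control biotin, low control 0.6% DMSO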
NR2E3 ag-2: agonists of human NR2E3 nuclear receptor | CHO-S Gal4-NCOR/VP16-NR2E3 two-hybrid, luciferase | Q9Y5X4 | inhibition of corepressor binding, % at 3.98 µM | 360,000 compounds, 0.35% hits;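 active means inhibition above the mean of all tested compounds plus 3 SD, cut at about 70% in these data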;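 further: 0% = DMSO with NR2E3 transfected cells and 100% = cells lacking NR2E3 construct; higher means lower luciferase signal from less NR2E3 corepressor binding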
V-ATPase pHluor: yeast V-ATPase proton transport regulation by pHLuorin; S. cerevisiae, pHLuorin cytosolic pH fluorescence; response, % at 10 µM; 350,000 compounds, 0.37% hits; AID 504577; in the data active means response mostly above about 7.3%, no sharp cut-off; inactive means mostly below about 5.4%; further: actives read high
FXN GAA850 act: increases GAA850 frataxin promoter reporter activity | HEK293 lucGAA850 FXN promoter luciferase reporter, 24 h; percent of 10 µM SAHA response | activation, % at 6 µM | 360,000 compounds, 0.56% hits | AID 540364;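 active means activation above the average of all compounds screened plus 3 SD, cutoff fixed separately per campaign, cut at about 7.5% in these data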;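 further: 0% = DMSO wells and 100% = 10 µM SAHA wells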
An asterisk follows results filed as active; nt = not tested or not shown; [ ] = dose if it differs, or a comment.

SMILES	Env fusion inh	GalR3 antagonist	NR2E3 ag-1	NR2E3 ag-2	V-ATPase pHluor	FXN GAA850 act
CC(C)=C1C2CCC1C(C(=O)NCc1ccccc1)C2C(=O)O (stereo not drawn)	66.6*	-6.5	4.5	-9.4	3.0	-1.4
C[C@H](CO)N1C[C@H](C)[C@H](CN(C)Cc2ccc(C(=O)O)cc2)OCCCC[C@H](C)Oc2ccc(NC(=O)Nc3ccc4c(c3)OCO4)cc2C1=O	-0.7[16.7 µM]	nt	nt	nt	nt	nt
CC1(C(=O)Nc2ccc3[nH]ncc3c2)CCN1C(=O)CCc1ccccc1 (stereo not drawn)	-6.5	-3.4	nt	25.2	nt	1.2
C[C@H]1CCCCO[C@@H](CN(C)Cc2ccncc2)[C@@H](C)CN([C@@H](C)CO)C(=O)c2cc(NC(=O)Nc3ccccc3)ccc2O1	57.8*[16.7 µM]	nt	nt	nt	nt	nt
COc1ccc(S(=O)(=O)Nc2ccc3c(c2)C(=O)N([C@H](C)CO)C[C@@H](C)[C@H](CN(C)Cc2ccc(C(F)(F)F)cc2)OCCCC[C@@H](C)O3)cc1	63.7*[16.7 µM]	nt	nt	nt	nt	nt
O=C(C[C@@H]1C[C@H]2c3cc(NC(=O)C4CCOCC4)ccc3O[C@H]2[C@@H](CO)O1)NCc1ccccc1F	20.8[16.7 µM]	nt	nt	nt	nt	nt
O=C(NCC[C@@H]1CC[C@H](NS(=O)(=O)c2cccc(F)c2)[C@@H](CO)O1)C1CCCCC1	21.1[16.7 µM]	nt	nt	nt	nt	nt
Cc1cc(Cl)c(S(=O)(=O)N2CCCC2)cc1OCC(=O)NC1CCCCC1	78.0*	-2.2	4.2	13.1	2.9	-5.1
CCc1ccc(Nc2n[n+](-c3ccccc3)c(-c3c(Cl)cccc3Cl)s2)cc1	69.6*	-7.3	4.7	37.7	-0.9	-1.0
C[C@H]1CCCCO[C@H](CN(C)C(=O)Nc2ccc(C(F)(F)F)cc2)[C@@H](C)CN([C@@H](C)CO)C(=O)c2cc(NS(=O)(=O)c3ccccc3)ccc2O1	78.4*[16.7 µM]	nt	nt	nt	nt	nt
C[C@H](CO)N1C[C@H](C)[C@H](CN(C)Cc2ccccc2)OCCCC[C@H](C)Oc2ccc(NC(=O)Nc3ccc(C(F)(F)F)cc3)cc2C1=O	65.5*[16.7 µM]	nt	nt	nt	nt	nt
COc1ccc([C@@H]2[C@@H]3C(=O)N(C(C)(C)C)C(=O)[C@@H]3[C@]3(Cc4ccc(Cl)cc4)C(=O)N(c4cccc(F)c4)C(=O)N23)cc1	106.6*	2.8	0.5	-14.9	-0.9	0.0
CN(C)CC(=O)Nc1ccc2c(c1)[C@H]1C[C@@H](CC(=O)NCCc3ccccc3)O[C@H](CO)[C@H]1O2	59.8*[16.7 µM]	nt	nt	nt	nt	nt
C[C@@H]1CCCCO[C@H](CN(C)Cc2ccc3c(c2)OCO3)[C@H](C)CN([C@H](C)CO)C(=O)c2cc(NC(=O)C3CCCCC3)ccc2O1	5.2[16.7 µM]	nt	nt	nt	nt	nt
Cc1cc(C)c(C)c(S(=O)(=O)N2CCC(C(=O)Nc3ccc(S(=O)(=O)N4CCOCC4)cc3)CC2)c1C	56.6*	-2.5	2.1	-16.2	-2.3	-1.2
CN1CC(c2ccccc2Cl)C2(COc3ccccc3C2=O)C12C(=O)Nc1ccccc12 (stereo not drawn)	78.2*	-4.0	-0.8	2.5	1.9	4.4
C/C(=C/CCC(C)(O)C1CC[C@@]2(C)[C@@H]3CC=C4[C@@H](CC[C@H](O[C@H]5O[C@@H](CO)[C@H](O)[C@@H](O)[C@@H]5O)C4(C)C)[C@]3(C)C(=O)C[C@]12C)CO[C@@H]1O[C@H](CO)[C@@H](O)[C@H](O)[C@H]1O (stereo partly drawn)	88.4*	-3.8	nt	-1.1	2.7	1.9
CN1CCN(C(=O)c2c(O)c3cccc4c3n(c2=O)CC4)CC1	nt	-2.9	0.3	6.4	-0.1	-0.6
CCOc1ccc(CCN2C(=S)N([C@@H](Cc3ccc(O)cc3)CN3CCCC3CN3C(=S)NC[C@@H]3Cc3ccc(O)cc3)C[C@@H]2CC(C)C)cc1 (stereo partly drawn)	-91.3	-4.0	nt	-6.9	0.5	-9.8
Cc1ccc(S(=O)(=O)Nc2ccc3c(c2)C(=O)N([C@H](C)CO)C[C@H](C)[C@H](CN(C)S(=O)(=O)c2cn(C)cn2)OCCCC[C@@H](C)O3)cc1	-22.4[16.7 µM]	nt	nt	nt	nt	nt
CO[C@@]12[C@H](COC(N)=O)C3=C(C(=O)C(C)=C(N)C3=O)N1C[C@@H]1N[C@@H]12	7.3	nt	0.8	2.2	1.5	0.3
Cc1ccc(-c2cnc3c(c2)C(=O)N([C@H](C)CO)C[C@H](C)[C@H](CN(C)Cc2ccccc2C(=O)O)O3)cc1	2.9[16.7 µM]	nt	nt	nt	nt	nt
C[C@@H]1CCCCO[C@@H](CN(C)Cc2ccncc2)[C@H](C)CN([C@@H](C)CO)C(=O)c2cc(NC(=O)c3ccccc3)ccc2O1	3.1[16.7 µM]	nt	nt	nt	nt	nt
C/C=C/c1ccc2c(c1)O[C@@H](CN(C)C(=O)Nc1ccc(F)cc1)[C@H](C)CN([C@H](C)CO)S2(=O)=O	-10.5[16.7 µM]	nt	nt	nt	nt	nt
COC(=O)C1=C(C)N(CC2CC2)C(=O)N[C@H]1c1ccc(Br)cc1	77.5*	-6.3	2.1	nt	nt	nt
SMILES	Env fusion inh	GalR3 antagonist	NR2E3 ag-1	NR2E3 ag-2	V-ATPase pHluor	FXN GAA850 act
Cc1cc(NS(=O)(=O)c2ccc(NC(=O)c3oc4ccccc4c3C)cc2)no1	56.9*	-7.5	5.0	-14.7	-0.4	1.4
CCC(=O)N(C)C[C@@H]1Oc2cc(-c3ccncc3)ccc2S(=O)(=O)N([C@@H](C)CO)C[C@H]1C	-3.3[16.7 µM]	nt	nt	nt	nt	nt
C[C@H](CO)N1C[C@H](C)[C@H](CN(C)C(=O)Nc2cccc(F)c2)Oc2ncc(C#CCN(C)C)cc2C1=O	-1.0[16.7 µM]	nt	nt	nt	nt	nt
C[C@H]1CN([C@@H](C)CO)C(=O)c2cc(NC(=O)C3CCCCC3)ccc2O[C@H]1CN(C)Cc1ccncc1	13.3[16.7 µM]	nt	nt	nt	nt	nt
Cc1ccccc1NC(=O)/C=C/c1ccc([N+](=O)[O-])s1	nt	nt	0.3	84.8*	-4.5	-13.3
COc1ccc(CNc2ncnc3sccc23)cc1OC	43.5	-9.5	2.0	79.9*	-2.0	-0.7
COC(=O)c1ccccc1-c1c2ccc(=N)cc-2oc2cc(N)ccc12	52.8	-6.2	-1.4	-6.7	454.2*	-2.3
O=C1C=C(c2ccc(-c3ccccc3)cc2)C[C@@H](c2ccc(F)cc2)C1	27.1	-1.0	1.9	-17.9	-2.0	1.4
Cc1nc2nc(-c3ccc(F)cc3)cn2nc1C	-0.4	-8.3	-2.2	-122.0	6.3	4.0
C[C@H]1CN([C@@H](C)CO)C(=O)Cc2cc(NS(=O)(=O)c3ccccc3)ccc2O[C@@H]1CN(C)Cc1ccc(Oc2ccccc2)cc1	-21.6[16.7 µM]	nt	nt	nt	nt	nt
CCCN1C=CC(=C2C(=O)c3ccccc3C2=O)C=C1	107.1*	-3.6	1.8	41.7	7.9	-16.4
COc1ccc(CNC(=O)CC2C(=O)NCCN2C2Cc3ccccc3C2)cc1 (stereo not drawn)	61.3*	-4.6	1.1	10.0	-2.9	3.2
COc1ccc(S(=O)(=O)N(C)C[C@@H]2Oc3ccc(NC(=O)Nc4cccc5ccccc45)cc3C(=O)N([C@@H](C)CO)C[C@H]2C)cc1	6.0[16.7 µM]	nt	nt	nt	nt	nt
COc1ccc(CN2CCOCCOCCOCC2)cc1	10.1	6.5	2.9	31.3	14.5*	-0.9
Cn1c2ccccc2c(=O)c2ccc(NCCc3cccs3)cc21	-313.5	-7.0	nt	-118.7	-1.9	10.0*
CCOc1ccc(-n2c(SCc3ccc(C#N)cc3)nnc2-c2cccnc2)cc1	-17.4	63.5*	3.9	-18.6	6.5	5.4
Cc1ccc(C(CCNC(C)c2cccs2)c2ccco2)cc1 (stereo not drawn)	65.8*	-4.1	2.3	-30.4	-2.5	1.3
